ChEMBL document CHEMBL3351600, “Sulfur, selenium and tellurium pseudopeptides: synthesis and biological evaluation” (Bioorg Med Chem, 2014)

Legend:
[1] = tested on: ACHN; assay: Growth inhibition of human ACHN cells after 48 hrs; format: functional
Procedure, shortened: (§1)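 NCI-60 human tumour cell line panel screen run at the US National Cancer Institute under its standard cytotoxicity protocol. It covers leukaemia, NSCLC, colon, CNS, melanoma, ovarian, renal, prostate and breast lines. An initial single-dose test was followed by five-dose testing with 48 h compound exposure.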

[2] = tested on: CAKI-1; assay: Growth inhibition of human CAKI-1 cells after 48 hrs; format: functional; conditions: CAKI-1, 48 h; procedure, shortened: as §1
[3] = Growth inhibition of human RXF393 cells after 48 hrs; format: functional; conditions: RXF 393, 48 h; procedure, shortened: as §1
[4] = Growth inhibition of human UO31 cells after 48 hrs; format: functional; conditions: UO-31, 48 h
Procedure, shortened: (§2)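 Run by the NCI 58-cell-line screen under its standard cytotoxicity protocol. Compounds were first tested at a single dose, then at five doses. Cells were exposed to compound for 48 h.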

[5] = Growth inhibition of human PC3 cells after 48 hrs; format: functional; conditions: PC-3, 48 h; procedure, shortened: as §1
[6] = tested on: T47D; assay: Growth inhibition of human T47D cells after 48 hrs; format: functional; procedure, shortened: as §2
[7] = Growth inhibition of human LOXIMVI cells after 48 hrs; format: functional; conditions: LOX IMVI; procedure, shortened: as §1
[8] = tested on: MCF7; assay: Cytotoxicity against human MCF7 cells assessed as cell viability after 24 hrs incubation by MTT assay; format: functional, cell-based; conditions: MCF7, 24 h
Procedure, shortened: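 Cell lines came from DSMZ; primary human fibroblasts served as non-cancer controls. Cells were grown in medium with 10% FCS, seeded at 50,000 cells/ml, and grown 2 days at 37 °C, 10% CO2. Serial dilutions were then added for 24 h. MTT (final 0.5 mg/ml) was added for 2 h. Formazan was pelleted, PBS-washed, dissolved in isopropanol/0.4% HCl and read at 590 nm. Two parallel experiments were run. IC50 was taken as the concentration giving 50% of untreated-control absorbance.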

[9] = Octanol-water partition coefficient, log P of the compound by HPLC analysis; format: physicochemical
Procedure, shortened: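 Lipophilicity was measured by reversed-phase HPLC on a Nucleosil C18 column with isocratic water/methanol (3:1) at 0.5 ml/min and UV detection at 230 and 245 nm. Dead time was set with thiourea (t0 0.728 min). Retention factor was k = (tR − t0)/t0, and log P came from a calibration against at least six reference compounds.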

[10] = tested on: Saccharomyces cerevisiae; assay: Antimicrobial activity against Saccharomyces cerevisiae assessed as inhibition at 20 ug/6 mm disk after 1 to 2 days by agar diffusion assay; format: functional
Procedure, shortened: (§3)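 Standard agar diffusion: 6-mm paper disks loaded with 20 µg of compound were placed on inoculated plates. Inhibition-zone diameter (mm) was read after 1 and 2 days of growth.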

[11] = tested on: Aspergillus niger; assay: Antimicrobial activity against Aspergillus niger assessed as inhibition at 20 ug/6 mm disk after 1 to 2 days by agar diffusion assay; format: functional; procedure, shortened: as §3
[12] = tested on: Mycolicibacterium phlei; assay: Antimicrobial activity against Mycobacterium phlei assessed as inhibition at 20 ug/6 mm disk after 1 to 2 days by agar diffusion assay; format: functional; procedure, shortened: as §3
[13] = tested on: Micrococcus luteus; assay: Antimicrobial activity against Micrococcus luteus assessed as inhibition at 20 ug/6 mm disk after 1 to 2 days by agar diffusion assay; format: functional; procedure, shortened: as §3
[14] = tested on: Klebsiella pneumoniae; assay: Antimicrobial activity against Klebsiella pneumoniae assessed as inhibition at 20 ug/6 mm disk after 1 to 2 days by agar diffusion assay; format: functional; procedure, shortened: as §3
[15] = tested on: HL-60(TB); assay: Growth inhibition of human HL-60(TB) cells after 48 hrs; format: functional; conditions: HL-60, 48 h; procedure, shortened: as §1
[16] = tested on: K562; assay: Growth inhibition of human K562 cells after 48 hrs; format: functional; conditions: K562, 48 h; procedure, shortened: as §1
[17] = Growth inhibition of human RPMI8226 cells after 48 hrs; format: functional; conditions: RPMI-8226, 48 h; procedure, shortened: as §1
[18] = tested on: A549; assay: Growth inhibition of human A549/ATCC cells after 48 hrs; format: functional; conditions: A549, 48 h; procedure, shortened: as §1
[19] = Growth inhibition of human HOP92 cells after 48 hrs; format: functional; conditions: HOP-92, 48 h; procedure, shortened: as §1
[20] = tested on: NCI-H322M; assay: Growth inhibition of human NCI-H322M cells after 48 hrs; format: functional; procedure, shortened: as §1
[21] = tested on: NCI-H522; assay: Growth inhibition of human NCI-H522 cells after 48 hrs; format: functional; conditions: NCI-H522, 48 h; procedure, shortened: as §1
[22] = Growth inhibition of human HCT116 cells after 48 hrs; format: functional; conditions: HCT-116, 48 h; procedure, shortened: as §1
[23] = Growth inhibition of human HCT15 cells after 48 hrs; format: functional; conditions: HCT-15, 48 h; procedure, shortened: as §1
[24] = tested on: SW-620; assay: Growth inhibition of human SW620 cells after 48 hrs; format: functional; conditions: SW-620, 48 h; procedure, shortened: as §2
[25] = Growth inhibition of human SF539 cells after 48 hrs; format: functional; conditions: SF-539, 48 h; procedure, shortened: as §1
[26] = tested on: M14; assay: Growth inhibition of human M14 cells after 48 hrs; format: functional; conditions: M14, 48 h; procedure, shortened: as §1
[27] = tested on: MDA-MB-435; assay: Growth inhibition of human MDA-MB-435 cells after 48 hrs; format: functional; conditions: MDA-MB-435, 48 h; procedure, shortened: as §1
[28] = Growth inhibition of human UACC257 cells after 48 hrs; format: functional; conditions: UACC-257, 48 h; procedure, shortened: as §2
[29] = Growth inhibition of human UACC62 cells after 48 hrs; format: functional; conditions: UACC-62, 48 h; procedure, shortened: as §2
[30] = Growth inhibition of human OVCAR4 cells after 48 hrs; format: functional; conditions: OVCAR-4, 48 h; procedure, shortened: as §1
[31] = Growth inhibition of human NCI-ADR-RES cells after 48 hrs; format: functional; procedure, shortened: as §1
[32] = tested on: 786-0; assay: Growth inhibition of human 786-0 cells after 48 hrs; format: functional; conditions: 786-0, 48 h; procedure, shortened: as §1
[33] = read-out: pLC50 (the source's name) (converted)

CC1=C(SCCC(=O)OCC(=O)NCCC[Te]c2ccccc2)C(=O)c2ccccc2C1=O
GI50 [1]: 2.82 µM | LC50 [1]: 40.7 µM | TGI ([1]; read-out: pTGI (converted)): 11 µM | GI50 [2]: 2.95 µM | LC50 [2]: 39.8 µM | TGI ([2]; read-out: pTGI (converted)): 11.2 µM | GI50 [3]: 1.74 µM | LC50 [3]: 12.9 µM | TGI ([3]; read-out: pTGI (converted)): 4.37 µM | GI50 [4]: 1.86 µM | LC50 [4]: 36.3 µM | TGI ([4]; read-out: pTGI (converted)): 9.55 µM | GI50 [5]: 2.4 µM | LC50 [5]: 42.7 µM | TGI ([5]; read-out: pTGI (converted)): 12 µM | GI50 [6]: 2 µM | LC50 [6]: > 100 µM | TGI ([6]; read-out: pTGI (converted)): 5.75 µM | GI50 [7]: 2.14 µM | LC50 [7]: 75.9 µM | TGI ([7]; read-out: pTGI (converted)): 5.37 µM | IC50 [8]: 12 µM | logP [9]: 3.8 | diameter of the inhibition zone (DIZ) [10]: 0 mm | diameter of the inhibition zone (DIZ) [11]: 19 mm | diameter of the inhibition zone (DIZ) [12]: 16 mm | diameter of the inhibition zone (DIZ) [13]: 11 mm | diameter of the inhibition zone (DIZ) [14]: 13 mm | GI50 [15]: 2.57 µM | CC50 [15, 33]: > 100 µM | TGI ([15]; read-out: pTGI (converted)): 7.24 µM | GI50 [16]: 3.55 µM | CC50 [16, 33]: > 100 µM | TGI ([16]; read-out: pTGI (converted)): 34.7 µM | GI50 [17]: 2.57 µM | CC50 [17, 33]: > 100 µM | TGI ([17]; read-out: pTGI (converted)): 9.33 µM | GI50 [18]: 1.29 µM | CC50 [18, 33]: > 100 µM | TGI ([18]; read-out: pTGI (converted)): 3.63 µM | GI50 [19]: 1.58 µM | CC50 [19, 33]: 19.5 µM | TGI ([19]; read-out: pTGI (converted)): 4.9 µM | GI50 [20]: 2.88 µM | CC50 [20, 33]: 83.2 µM | TGI ([20]; read-out: pTGI (converted)): 12.6 µM | GI50 [21]: 2.51 µM | CC50 [21, 33]: 47.9 µM | TGI ([21]; read-out: pTGI (converted)): 10.2 µM | GI50 [22]: 1.66 µM | CC50 [22, 33]: 11.5 µM | TGI ([22]; read-out: pTGI (converted)): 4.17 µM | GI50 [23]: 2.57 µM | CC50 [23, 33]: 77.6 µM | TGI ([23]; read-out: pTGI (converted)): 12 µM | GI50 [24]: 3.98 µM | CC50 [24, 33]: 60.3 µM | TGI ([24]; read-out: pTGI (converted)): 17 µM | GI50 [25]: 2.09 µM | CC50 [25, 33]: 27.5 µM | TGI ([25]; read-out: pTGI (converted)): 6.61 µM | GI50 [26]: 2.04 µM | CC50 [26, 33]: 17 µM | TGI ([26]; read-out: pTGI (converted)): 5.13 µM | GI50 [27]: 4.27 µM | CC50 [27, 33]: 57.5 µM | TGI ([27]; read-out: pTGI (converted)): 15.8 µM | GI50 [28]: 2.75 µM | CC50 [28, 33]: 32.4 µM | TGI ([28]; read-out: pTGI (converted)): 7.94 µM | GI50 [29]: 1.86 µM | CC50 [29, 33]: 13.5 µM | TGI ([29]; read-out: pTGI (converted)): 4.57 µM | GI50 [30]: 2.14 µM | LC50 [30]: 29.5 µM | TGI ([30]; read-out: pTGI (converted)): 7.41 µM | GI50 [31]: 2.69 µM | LC50 [31]: 55 µM | TGI ([31]; read-out: pTGI (converted)): 10.2 µM | GI50 [32]: 2.69 µM | LC50 [32]: 29.5 µM | TGI ([32]; read-out: pTGI (converted)): 8.32 µM
